Assays:
Mus musculus [1] = experiment: Ratio of ED50 for inhibition of phenyl-p-benzoquinine-induced writhing in po dosed CD-1 Charles River mouse to ED50 for inhibition of phenyl-p-benzoquinine-induced writhing in sc dosed CD-1 Charles River mouse; format: functional
In short: (§1)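 Writhing ED50s came from male CD-1 mice, ten per dose, tested at peak time after sc or po dosing, with four doses plus a vehicle control (water with Tween 80) in randomized order. Writhes were counted for 10 min, beginning 5 min after 0.125% phenyl-p-benzoquinone. ED50 was estimated by linear regression of percent inhibition, and ratios were formed from these ED50s.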

Mus musculus [2] = species: Mus musculus; experiment: animal or person; format: functional; details: CD-1 Charles River, sc
Mus musculus [3] = experiment: Analgesic activity in po dosed CD-1 Charles River mouse assessed as inhibition of phenyl-p-benzoquinine-induced writhing administered 15 to 90 mins prior to phenyl-p-benzoquinine challenge measured after 5 mins; format: functional
Mus musculus [4] = experiment: Analgesic activity in CD-1 Charles River mouse at 25 mg/kg, sc measured for 15 to 60 mins by tail flick test relative to control; format: functional; details: route subcutaneous
In short: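 Male CD-1 mice, ten per group, were restrained and given an intense light-beam stimulus, and tail-flick latency was recorded. Two baseline readings were taken. Mice were excluded if their readings differed by more than 1 s or if including them would widen the group spread beyond 3 s. A cutoff was set from the baselines. Drug was given sc (vehicle 10 mL/kg), and mice were tested at 15, 30, 45 and 60 min. Responses beyond the cutoff counted as analgesia, reported as percent.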

Mus musculus [5] = experiment: Potency index, ratio of propoxyphene ED50 to compound ED50 for inhibition of phenyl-p-benzoquinine-induced writhing in sc dosed CD-1 Charles River mouse; format: functional; in short: as §1
Mus musculus [6] = experiment: Potency index, ratio of propoxyphene ED50 to compound ED50 for inhibition of phenyl-p-benzoquinine-induced writhing in po dosed CD-1 Charles River mouse; format: functional; in short: as §1
Mus musculus [7] = experiment: Analgesic activity in po dosed CD-1 Charles River mouse measured for 15 to 60 mins by tail flick test relative to control; format: functional
[8] = Ratio of ED50 for neurotoxicity in CD-1 Charles River mouse by rotarod test to ED50 for inhibition of phenyl-p-benzoquinine-induced writhing in CD-1 Charles River mouse; format: toxicity, organism-based; details: CD-1, mouse, in vivo; read-out: Ratio ED50
Mus musculus [9] = experiment: Analgesic activity in CD-1 Charles River mouse assessed as inhibition of phenyl-p-benzoquinine-induced writhing at 5 mg/kg, po administered 15 to 90 mins prior to phenyl-p-benzoquinine challenge measured after 5 mins relative to control; format: functional
In short: (§2)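 Male CD-1 Charles River mice (18-24 g), five per group, were given the drug 15, 30, 60 and 90 min before an injection of 0.125% phenyl-p-benzoquinone in 5% aqueous ethanol. The vehicle was distilled water with a few drops of Tween 80. Writhes were counted for 10 min, starting 5 min after the injection, with mice held singly in beakers. The read-out was percent inhibition of writhes versus vehicle-treated mice.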

Mus musculus [10] = experiment: Analgesic activity in CD-1 Charles River mouse assessed as inhibition of phenyl-p-benzoquinine-induced writhing at 25 mg/kg, sc administered 15 to 90 mins prior to phenyl-p-benzoquinine challenge measured after 5 mins relative to control; format: functional; details: route subcutaneous; in short: as §2
Mus musculus [11] = experiment: Analgesic activity in sc dosed CD-1 Charles River mouse measured for 15 to 60 mins by tail flick test relative to control; format: functional
Mus musculus [12] = experiment: Analgesic activity in CD-1 Charles River mouse assessed as inhibition of phenyl-p-benzoquinine-induced writhing at 25 mg/kg, po administered 15 to 90 mins prior to phenyl-p-benzoquinine challenge measured after 5 mins relative to control; format: functional; in short: as §2

CCC(=O)O[C@](Cc1ccccc1)(c1ccccc1)[C@H](C)CN(C)C [PROPOXYPHENE]
Ratio ED50 (Mus musculus [1]): 6.3
ED50 (Mus musculus [2]): 3.9 mg/kg
ED50 (Mus musculus [3]): 24.6 mg/kg

Cl.O=C1c2cc(F)ccc2Oc2ccccc2C12CCNCC2
Ratio ED50 (Mus musculus [1]): 1
Activity (Mus musculus [4]): 75%
Ratio ED50 (Mus musculus [5]): 2
ED50 (Mus musculus [2]): 1.6 mg/kg
ED50 (Mus musculus [3]): 2.2 mg/kg
Ratio ED50 (Mus musculus [6]): 10
ED50 (Mus musculus [7]): 51.4 mg/kg
selectivity ratio [8]: 17.6

Br.O=C(CCCN1CCC2(CC1)C(=O)c1ccccc1Oc1ccccc12)c1ccc(F)cc1
Activity (Mus musculus [4]): 60%
inhibition in vivo at 5 mg/kg (Mus musculus [9]): 67%

C#CCN1CCC2(CC1)C(=O)c1cc(Cl)ccc1Oc1ccccc12
Activity (Mus musculus [4]): 10%
inhibition in vivo at 25 mg/kg (Mus musculus [10]): 32%

O=C1c2cc(Cl)ccc2Oc2ccccc2C12CCN(CCCOc1ccccc1)CC2
Activity (Mus musculus [4]): 0%
inhibition in vivo at 25 mg/kg (Mus musculus [10]): 54%

Br.O=C1c2ccccc2Oc2ccccc2C12CCN(CCCOc1ccccc1)CC2
Activity (Mus musculus [4]): 20%
inhibition in vivo at 25 mg/kg (Mus musculus [10]): 55%

Br.CCCN1CCC2(CC1)C(=O)c1cc(Cl)ccc1Oc1ccccc12
Activity (Mus musculus [4]): 10%
inhibition in vivo at 25 mg/kg (Mus musculus [10]): 22%

Br.CN1CCC2(CC1)C(=O)c1ccccc1Oc1ccccc12
Activity (Mus musculus [4]): 13%
ED50 (Mus musculus [2]): 5.2 mg/kg

Br.CCN1CCC2(CC1)C(=O)c1cc(Cl)ccc1Oc1ccccc12
Activity (Mus musculus [4]): 0%
inhibition in vivo at 25 mg/kg (Mus musculus [10]): 67%

Br.CN1CCC2(CC1)C(=O)c1cc(F)ccc1Oc1ccccc12
Ratio ED50 (Mus musculus [1]): 1
Activity (Mus musculus [4]): 30%
Ratio ED50 (Mus musculus [5]): 2
ED50 (Mus musculus [2]): 1.9 mg/kg
ED50 (Mus musculus [3]): 2 mg/kg
Ratio ED50 (Mus musculus [6]): 10

Br.O=C1c2ccccc2Oc2ccccc2C12CCN(CCO)CC2
Activity (Mus musculus [4]): 40%
ED50 (Mus musculus [2]): 2.8 mg/kg

O=C1c2cc(Cl)ccc2Oc2ccccc2C12CCN(CCc1ccccc1)CC2
Activity (Mus musculus [4]): 0%
inhibition in vivo at 25 mg/kg (Mus musculus [10]): 30%

Br.O=C(CCCN1CCC2(CC1)C(=O)c1cc(Cl)ccc1Oc1ccccc12)c1ccc(F)cc1
Activity (Mus musculus [4]): 20%
inhibition in vivo at 25 mg/kg (Mus musculus [10]): 49%

CC(C)=CCN1CCC2(CC1)C(=O)c1cc(Cl)ccc1Oc1ccccc12
inhibition in vivo at 25 mg/kg (Mus musculus [10]): 42%

CN1CC[C@]23c4c5ccc(O)c4O[C@H]2[C@@H](O)C=C[C@H]3[C@H]1C5.CN1CC[C@]23c4c5ccc(O)c4O[C@H]2[C@@H](O)C=C[C@H]3[C@H]1C5.O=S(=O)(O)O
ED50 (Mus musculus [2]): 0.36 mg/kg

Br.O=C1c2ccccc2Oc2ccccc2C12CCN(CCc1ccccc1)CC2
Activity (Mus musculus [4]): 40%
ED50 (Mus musculus [2]): 21 mg/kg

Br.CN1CCC2(CC1)C(=O)c1cc(Cl)ccc1Oc1ccccc12
ED50 (Mus musculus [11]): 13.2 mg/kg
Ratio ED50 (Mus musculus [1]): 1.5
ED50 (Mus musculus [2]): 3.5 mg/kg
ED50 (Mus musculus [3]): 5.2 mg/kg

CC(C)=CCN1CC[C@]2(C)c3cc(O)ccc3C[C@H]1[C@H]2C [(+)-PENTAZOCINE]
ED50 (Mus musculus [2]): 2.4 mg/kg

Br.O=C1c2ccccc2Oc2ccccc2C12CCN(CC1CC1)CC2
inhibition in vivo at 25 mg/kg (Mus musculus [12]): 59%
ED50 (Mus musculus [2]): 6 mg/kg

Br.C#CCN1CCC2(CC1)C(=O)c1ccccc1Oc1ccccc12
Activity (Mus musculus [4]): 20%
inhibition in vivo at 25 mg/kg (Mus musculus [10]): 57%

Br.O=C1c2ccccc2Oc2ccccc2C12CCNCC2
Ratio ED50 (Mus musculus [1]): 4.5
Activity (Mus musculus [4]): 60%
ED50 (Mus musculus [2]): 1.7 mg/kg
ED50 (Mus musculus [3]): 7.5 mg/kg

Br.O=C1c2cc(Cl)ccc2Oc2ccccc2C12CCN(CC1CC1)CC2
Activity (Mus musculus [4]): 0%
inhibition in vivo at 25 mg/kg (Mus musculus [10]): 31%

Br.O=C1c2cc(Cl)ccc2Oc2ccccc2C12CCNCC2
ED50 (Mus musculus [11]): 12 mg/kg
Ratio ED50 (Mus musculus [1]): 2
ED50 (Mus musculus [2]): 3.7 mg/kg
ED50 (Mus musculus [3]): 7.7 mg/kg

Br.O=C1c2cc(Cl)ccc2Oc2ccccc2C12CCN(CCO)CC2
Activity (Mus musculus [4]): 30%
ED50 (Mus musculus [2]): 7 mg/kg

Br.C=CCN1CCC2(CC1)C(=O)c1cc(Cl)ccc1Oc1ccccc12
Activity (Mus musculus [4]): 10%
inhibition in vivo at 25 mg/kg (Mus musculus [10]): 37%

From ChEMBL document CHEMBL3244352, “Synthesis and analgesic activity of some spiro[dibenz[b,f]oxepin-10,4'-piperidine] derivatives” (J Med Chem, 1979)
